Laboratory results taken from paper PMC3074966 (European journal of medicinal chemistry, 2010).
pIC50: −log10 of the molar value.

Columns and labels:
[1] = tested on: panel of five human cell lines (HeLa, A549, HL-60, Jurkat, K562); experiment: Antiproliferative assay, summary over the cell line panel; assay type: cell-based
HeLa cells [2] = experiment: Annexin-V/PI assay; assay type: cell-based, human; settings: 24 h, compared with control
caspase-3 in HeLa cells = experiment: Caspase-3 assay; assay type: cell-based, human; settings: 24 and 48 h
HeLa cells [3] = experiment: Western blot analysis; assay type: cell-based, human
HeLa cells [4] = experiment: Mitochondrial membrane potential; assay type: cell-based, human; settings: 24 and 48 h
Jurkat cells = experiment: Flow cytometric analysis of cell cycle distribution; assay type: cell-based, human; settings: after 48 h of treatment (data not shown)
Method in brief: (§1)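 Exponentially growing cells (5 × 10⁵) were exposed to varying concentrations of test compound for 24 and 48 h. They were then collected and fixed in ice-cold 70% ethanol, then treated with lysis buffer containing RNase A and 0.1% Triton X-100. Cells were stained with propidium iodide and analysed by flow cytometry, with sub-G1 (hypodiploid) DNA content scored at 48 h.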

HeLa cells [5] = experiment: as above; assay type: cell-based, human; settings: after 48 h of treatment (data not shown)
Method in brief: as §1

HeLa cells [6] = experiment: ROS production; assay type: cell-based, human; settings: 24 and 48 h, HE and H2-DCFDA
[7] = average antiproliferative activity

## COc1cc(C(=O)c2sc3ccccc3c2-c2ccccc2)cc(OC)c1OC [Compound 3a, (3,4,5-Trimethoxyphenyl)(3-phenylbenzo[b]thiophen-2-yl) methanone]
[1]; Homo sapiens, read-out: IC50 against HeLa, HL-60, Jurkat and K562 cells
  pIC50: 5.68 to 5.82

## COc1ccc(Nc2c(C(=O)c3cc(OC)c(OC)c(OC)c3)sc3ccccc23)cc1 [Compound 4d, (3-(4-Methoxyphenylamino)benzo[b]thiophen-2-yl)(3,4,5-trimethoxyphenyl)methanone]
[1]; [7]
  loss in activity relative to unsubstituted 4a: ~50%

## CCOc1ccc(Nc2c(C(=O)c3cc(OC)c(OC)c(OC)c3)sc3ccccc23)cc1 [Compound 4e, (3-(4-Ethoxyphenylamino)benzo[b]thiophen-2-yl)(3,4,5-trimethoxyphenyl)methanone]
HeLa cells [2]
  annexin-V positive cells: induced an accumulation of annexin-V positive cells
[1]; [7]
  fold increase in activity relative to unsubstituted 4a: 5 fold
[1]; most active vs least active 3-anilino derivative
  fold difference in average antiproliferative activity between 4e and 4d: 9 fold
[1]; over the five cell lines
  fold lower IC50 than 3k: 2- to 15 fold
caspase-3 in HeLa cells
  activation of caspase-3: activation of caspase-3 in a time- and concentration-dependent manner
HeLa cells [3]
  expression of Bax: remained unchanged
  expression of Bcl-2: slight decrease
HeLa cells [3]; 24 or 48 h
  cyclin B1 expression: concentration-dependent increase
  phosphatase cdc25c (phosphorylation state): slower migrating forms of phosphatase cdc25c were present
HeLa cells [3]; 24 h and 48 h
  89 kDa cleaved fragment of PARP: increased
HeLa cells [3]; increasing concentrations
  expression of p53: no difference
HeLa cells [4]
  mitochondrial membrane potential (Rho 123 fluorescence): reduction of Rho 123 fluorescence intensity
Jurkat cells
  hypodiploid peak (sub-G1) indicative of apoptosis: appeared in both cell lines
HeLa cells [5]
  hypodiploid peak (sub-G1) indicative of apoptosis: appeared in both cell lines
HeLa cells [6]
  production of ROS: induces the production of large amounts of ROS

## CCOc1ccc(Nc2c(C(=O)c3cc(OC)c(OC)c(OC)c3)sc3cc(C)ccc23)cc1 [Compound 4g, (3-(4-Ethoxyphenylamino)-6-methylbenzo[b]thiophen-2-yl) (3,4,5-trimethoxyphenyl)methanone]
[1]; over the five cell lines
  fold less potent than 4e: 4- to 20 fold
